Results as given in ChEMBL document CHEMBL1154752, “Discovery of a new and efficient small molecule for neuronal differentiation from mesenchymal stem cell” (J Med Chem, 2009).
The source made the active and inactive calls. The calls are words filed in the database; no cut-off is given here.

Assays:
Mesenchymal stem cell [1] = test: Induction of neuronal differentiation in Fisher rat mesenchymal stem cells assessed as change in cell morphology at 20 uM after 2 days; format: functional, cell-based
How it was run: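 Bone marrow MSCs treated at 20 μM for 2 days. Morphology inspected by immunocytochemistry with anti-β-III tubulin and DAPI staining.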

Mesenchymal stem cell [2] = test: Induction of neuronal differentiation in Fisher rat mesenchymal stem cells assessed as induction of Sizn1 gene expression after 2 days by quantitative PCR; format: functional, cell-based
How it was run: (§1)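 MSCs incubated at 10 and 20 μM for 2 days beside a DMSO control. mRNA levels measured by quantitative PCR, three independent runs.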

Mesenchymal stem cell [3] = test: Induction of neuronal differentiation in Fisher rat mesenchymal stem cells assessed as change in acetylcholine-induced membrane potential at 20 uM after 2 days by FLIPR; format: functional, cell-based
How it was run: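 Rat MSCs preincubated with 20 μM for 48 h. Membrane potential read with a FLIPR membrane potential dye kit after addition of 10 μM acetylcholine, with untreated cells as reference.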

PC-12 [4] = test: Induction of neurite outgrowth in rat PC12 cells after 48 hrs; format: functional, cell-based
PC-12 [5] = test: Induction of neuronal differentiation in rat PC12 cells assessed as increase in neuron specific enolase expression after 48 hrs; format: functional, cell-based
PC-12 [6] = test: Induction of neuronal differentiation in rat PC12 cells assessed as increase in beta-3 tubulin expression after 48 hrs; format: functional, cell-based
[7] = Toxicity in Fisher rat mesenchymal stem cells at 20 uM after 2 days; format: cell-based; conditions: mesenchymal stem cell, 48 h
Mesenchymal stem cell [8] = test: Induction of neuronal differentiation in Fisher rat mesenchymal stem cells assessed as increase in beta-3 tubulin expression after 2 days; format: functional, cell-based
How it was run: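 Rat bone marrow MSCs given 20 μM for 2 days, with 50 ng/mL NGF as comparator. β-III tubulin detected by Western blot and by immunocytochemistry with anti-β-III tubulin plus DAPI counterstain. More than three independent repeats.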

Mesenchymal stem cell [9] = test: Induction of neuronal differentiation in Fisher rat mesenchymal stem cells assessed as increase in neuron specific enolase expression after 2 days; format: functional, cell-based
How it was run: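 Rat bone marrow MSCs treated over a time course. Neuron-specific enolase protein followed alongside β-III tubulin. More than three independent experiments.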

[10] = Induction of neuronal differentiation in Fisher rat mesenchymal stem cells at 20 uM after 2 days by Nissl staining; format: functional, Mesenchymal stem cell
How it was run: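 Bone marrow MSCs held at 20 μM for 2 days, then Nissl stained. Differentiation estimated by counting cells. Each experiment repeated independently more than three times.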

Mesenchymal stem cell [11] = test: Induction of astroglial differentiation in Fisher rat mesenchymal stem cells assessed as GFAP level at 20 uM after 2 days by Western blot; format: functional, cell-based
How it was run: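 Rat bone marrow MSCs exposed to 20 μM for 48 h. GFAP, the astroglial marker, detected by Western blot.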

Mesenchymal stem cell [12] = test: Induction of neuronal differentiation in Fisher rat mesenchymal stem cells assessed as induction of potassium current at 20 uM after 2 days by patch clamp method; format: functional, cell-based
How it was run: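 Rat MSCs treated at 20 μM for 2 days. Whole-cell patch clamp records membrane K+ current under voltage pulses from -30 to 90 mV.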

Mesenchymal stem cell [13] = test: Induction of neuronal differentiation in Fisher rat mesenchymal stem cells assessed as induction of Chrna2 gene expression by DNA microarray; format: functional, cell-based
Mesenchymal stem cell [14] = test: Induction of neuronal differentiation in Fisher rat mesenchymal stem cells assessed as induction of Chrnb2 gene expression by DNA microarray; format: functional, cell-based
Mesenchymal stem cell [15] = test: Induction of neuronal differentiation in Fisher rat mesenchymal stem cells assessed as induction of Chrm4 gene expression by DNA microarray; format: functional, cell-based
Mesenchymal stem cell [16] = test: Induction of neuronal differentiation in Fisher rat mesenchymal stem cells assessed as induction of cholinergic receptor gene expression after 2 days by quantitative PCR; format: functional, cell-based; how it was run: as §1
Mesenchymal stem cell [17] = test: Induction of neuronal differentiation in Fisher rat mesenchymal stem cells assessed as induction of Fbxo2 gene expression after 2 days by quantitative PCR; format: functional, cell-based; how it was run: as §1

O=C(NOC1CCCCO1)c1ccc2[nH]c(=O)c(CCCc3ccccc3)nc2c1 (configuration not stated)
Activity (Mesenchymal stem cell [1]): inactive

O=C(NO)c1ccc2nc(CCCc3ccccc3)c(=O)[nH]c2c1
Activity (Mesenchymal stem cell [1]): inactive

COC(=O)c1ccc2[nH]c(=O)c(CCCc3ccccc3)nc2c1
Activity (Mesenchymal stem cell [1]): inactive

O=C(NOC1CCCCO1)c1ccc2nc(CCCc3ccccc3)c(=O)[nH]c2c1 (configuration not stated)
Activity (Mesenchymal stem cell [1]): inactive

O=C(NO)c1ccc2[nH]c(=O)c(CCCc3ccccc3)nc2c1
Activity (Mesenchymal stem cell [2]): Dose-dependent effect
Activity (Mesenchymal stem cell [3]): Active
Activity (PC-12 [4]): Active
Activity (PC-12 [5]): Active
Activity (PC-12 [6]): Active
Activity (Mesenchymal stem cell [1]): Active
Activity [7]: Non-toxic
Activity (Mesenchymal stem cell [8]): Dose-dependent effect
Activity (Mesenchymal stem cell [9]): Dose-dependent effect
Activity [10]: >95%
Activity (Mesenchymal stem cell [11]): inactive
Activity (Mesenchymal stem cell [12]): Active
Activity (Mesenchymal stem cell [13]): Active
Activity (Mesenchymal stem cell [14]): Active
Activity (Mesenchymal stem cell [15]): Active
Activity (Mesenchymal stem cell [16]): Dose-dependent effect
Activity (Mesenchymal stem cell [17]): Dose-dependent effect

COC(=O)c1ccc2nc(CCCc3ccccc3)c(=O)[nH]c2c1
Activity (Mesenchymal stem cell [1]): inactive
